Test results published in ChEMBL document CHEMBL1156051, “Synthesis and evaluation of lysophosphatidylserine analogues as inducers of mast cell degranulation. Potent activities of lysophosphatidylthreonine and its 2-deoxy derivative” (J Med Chem, 2009).
The source made the active and inactive calls. No cut-off for these calls is given here.

Experiments:
[1] = tested on: Mast cell; test: Induction of Wistar rat peritoneal mast cell degradation assessed as concanavalin A-induced histamine release after 15 mins fluorometric assay; type: functional, cell-based; settings: 0.25 h
Procedure, shortened: (§1)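 Peritoneal mast cells at 5 × 10^4/mL in HEPES-buffered Tyrode stimulated with analogue plus 100 μg/mL concanavalin A for 15 min at 37 C. Supernatant histamine measured fluorometrically and expressed as percent of total cell histamine. Means ± SE of three independent experiments.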

[2] = tested on: Mast cell; test: Induction of Wistar rat peritoneal mast cell degradation assessed as concanavalin A-induced histamine release at 0.01 to 10 uM after 15 mins fluorometric assay; type: functional, cell-based; procedure, shortened: as §1
[3] = tested on: Mast cell; test: Induction of C57BL/6 mouse peritoneal mast cell degradation assessed as concanavalin A-induced histamine release at 0.01 to 10 uM after 15 mins fluorometric assay; type: functional, cell-based
Procedure, shortened: (§2)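 Peritoneal mast cells at 5 × 10^4/mL in HEPES-buffered Tyrode stimulated with analogue plus 10 μg/mL concanavalin A for 15 min at 37 C. Supernatant histamine measured fluorometrically and expressed as percent of total cell histamine. Means ± SE of three independent experiments.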

[4] = Cytotoxicity against concanavalin A-stimulated Wistar rat peritoneal mast cells assessed as LDH release at 50 uM; type: cell-based
[5] = tested on: Mast cell; test: Induction of C57BL/6 mouse peritoneal mast cell degradation assessed as concanavalin A-induced histamine release after 15 mins fluorometric assay; type: functional, cell-based; settings: C57BL/6, Mast cell, 0.25 h; procedure, shortened: as §2
[6] = tested on: Rattus norvegicus; test: Effect on hypothermic effect in iv dosed Wistar rat assessed as reduction in rectal temperature measured every 5 to 10 mins for 60 mins; type: functional, organism-based
Procedure, shortened: (§3)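 Analogue suspended in PBS with 0.1% BSA and given intravenously; rectal temperature read with a rectal probe every 5 or 10 min for 60 min. Means ± SE of three independent experiments.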

[7] = tested on: Mus musculus; test: Effect on hypothermic effect in iv dosed C57BL/6 mouse assessed as reduction in rectal temperature measured every 5 to 10 mins for 60 mins; type: functional, organism-based; procedure, shortened: as §3
[8] = tested on: Mus musculus; test: Effect on hypothermic effect in mast cell-deficient WBB6F1 mouse assessed as reduction in rectal temperature at 10 ug, iv measured every 5 to 10 mins for 60 mins; type: functional, organism-based
Procedure, shortened: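 W/Wv mast cell-deficient mice, with C57BL/6 as comparison, were given 10 μg iv in PBS containing 0.1% BSA. Rectal temperature was monitored every 5 or 10 min for 60 min. Three independent experiments.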

[9] = tested on: Mus musculus; test: Increase in plasma histamine level in iv dosed C57BL/6 mouse after 2 mins by EIA; type: functional, organism-based
Procedure, shortened: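 Mice injected i.v. with analogue in PBS with 0.1% BSA; blood taken 2 min after injection and plasma histamine measured by enzyme immunoassay. Means ± SE of three independent experiments.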

[10] = tested on: Rattus norvegicus; test: Effect on hypothermic effect in Wistar rat assessed as reduction in rectal temperature at 20 to 200 ug, iv measured every 5 to 10 mins for 60 mins; type: functional, organism-based
Procedure, shortened: (§4)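 Analogue suspended in PBS with 0.1% BSA and injected iv into C57BL/6 mice or Wistar rats; rectal temperature recorded by probe every 5 or 10 min for 60 min. Means of three independent experiments.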

[11] = tested on: CHO-K1; test: Increase in intracellular calcium level in CHOK1 cells by spectrofluorimetry; type: functional, cell-based; settings: Cricetulus griseus
Procedure, shortened: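 Fura-2-loaded mock-transfected CHO-K1 cells were stimulated at 2 μM; [Ca2+]i read as 500 nm emission ratio at 340/380 nm excitation.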

[12] = tested on: Mast cell; test: Stimulation of mouse bone marrow-derived mast cell degranulation; type: functional, cell-based
[13] = biological target: Probable G-protein coupled receptor 34 (Mus musculus) (UniProt Q9R1K6); test: Activation of mouse GPR34 expressed in CHOK1 cells assessed as increase in intracellular calcium level by spectrofluorimetry; type: functional, cell-based; settings: CHO-K1
Procedure, shortened: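 Fura-2-loaded CHO-K1 cells stably expressing flag-tagged GPR34 (G418 selection, then anti-flag immunomagnetic positive selection), stimulated with analogue at 2 μM; [Ca2+]i read fluorometrically as ratio of 500 nm emission at 340/380 nm excitation.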

[14] = tested on: Mus musculus; test: Effect on hypothermic effect in C57BL/6 mouse assessed as reduction in rectal temperature at 25 to 100 ug, iv measured every 5 to 10 mins for 60 mins; type: functional, organism-based; procedure, shortened: as §4
[15] = tested on: CHO-K1; test: Inhibition of forskolin-induced cAMP production in CHOK1 cells at 0.01 to 10 uM after 30 mins by EIA; type: functional, cell-based; settings: Cricetulus griseus
Procedure, shortened: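 Mock-transfected CHO-K1 cells were cultured overnight and pretreated 20 min with 0.5 mM IBMX, then costimulated with analogue and 25 μM forskolin for 30 min at 37 C; accumulated cAMP was measured by EIA.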

[16] = tested on: Mast cell; test: Induction of Wistar rat peritoneal mast cell degradation assessed as anti-DNP IgE-induced histamine release at 0.01 to 10 uM after 15 mins fluorometric assay; type: functional, cell-based
[17] = biological target: Probable G-protein coupled receptor 34 (Mus musculus) (UniProt Q9R1K6); test: Activation of mouse GPR34 expressed in CHOK1 cells assessed as inhibition of forskolin-induced cAMP production at 0.01 to 10 uM after 30 mins by EIA; type: functional, cell-based; settings: CHO-K1
Procedure, shortened: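 CHO-K1 stably expressing flag-tagged mouse GPR34, cultured overnight, pretreated 20 min with 0.5 mM IBMX, then costimulated with analogue plus 25 μM forskolin for 30 min at 37 C; cAMP measured by EIA, level without ligand set as 100%.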

[18] = biological target: Probable G-protein coupled receptor 34 (Mus musculus) (UniProt Q9R1K6); test: Activation of mouse GPR34 expressed in CHOK1 cells assessed as phosphorylated ERK level at 0.01 to 10 uM by Western blotting; type: cell-based; settings: CHO-K1
Procedure, shortened: (§5)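 Serum-starved CHO-K1 cells stably expressing flag-tagged GPR34 were stimulated with analogue for 5 min at 37 C and stopped by rapid cooling on ice. Lysates (6 μg protein) were Western blotted with antibodies to phospho-p42/p44 and total p42/p44 MAP kinase. Mock-transfected cells served as control.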

[19] = biological target: Probable G-protein coupled receptor 34 (Mus musculus) (UniProt Q9R1K6); test: Activation of mouse GPR34 expressed in CHOK1 cells assessed as total ERK level at 0.01 to 10 uM by Western blotting; type: cell-based; settings: CHO-K1; procedure, shortened: as §5
[20] = tested on: CHO-K1; test: Increase in MAPK level in CHOK1 cells at 0.01 to 10 uM by Western blotting; type: functional, cell-based; settings: Cricetulus griseus
Procedure, shortened: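 Serum-starved mock (empty vector) transfected CHO-K1 cells were stimulated for 5 min at 37 C and cooled on ice to stop. Lysates (6 μg protein) were Western blotted for phospho- and total p42/p44 MAP kinase.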

Sequence of Probable G-protein coupled receptor 34 (Mus musculus) (Q9R1K6 whole entry): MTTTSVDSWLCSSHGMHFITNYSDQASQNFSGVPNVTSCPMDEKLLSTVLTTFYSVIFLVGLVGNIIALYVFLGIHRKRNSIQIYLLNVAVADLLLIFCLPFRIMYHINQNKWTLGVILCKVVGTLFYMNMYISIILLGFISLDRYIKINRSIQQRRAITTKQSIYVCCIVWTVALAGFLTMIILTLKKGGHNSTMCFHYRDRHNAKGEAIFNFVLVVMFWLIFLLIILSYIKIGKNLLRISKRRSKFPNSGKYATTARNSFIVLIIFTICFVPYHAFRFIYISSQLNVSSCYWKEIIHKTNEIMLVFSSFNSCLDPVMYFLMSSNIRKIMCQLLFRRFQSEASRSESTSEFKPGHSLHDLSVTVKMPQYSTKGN

Row | SMILES | EC50 [1] [nM] | Activity [2] | Activity [3] | EC50 [5] [nM] | other results
1 | CCCCCCCCCCCCCCCCCC(=O)OCCOP(=O)(O)OC[C@H](N)C(=O)O | > 10000 | inactive | inactive | – | –
2 | CCCCCCCCCCCCCCCCCC(=O)OCCCCCOP(=O)(O)OC[C@H](N)C(=O)O | > 10000 | inactive | inactive | – | –
3 | CCCCCCCCCCCC(=O)OC[C@@H](O)COP(=O)([O-])OCC[N+](C)(C)C [LYSOPHOSPHATIDYLCHOLINE] | – | – | – | – | Activity [4]: Toxic
4 | CCCCCCCCCCCCCCCCCC(=O)OC[C@@H](O)COP(=O)(O)O[C@@H]1CCN[C@H]1C(=O)O | > 10000 | inactive | inactive | – | –
5 | CCCCCCCCCCCCCCCCCC(=O)OC[C@H](COP(=O)(O)OC[C@H](N)C(=O)O)OC | 2000 | – | – | – | –
6 | CCCCCCCCCCCCCCCCCC(=O)OC[C@@H](O)COP(=O)(O)OC[C@H](NC)C(=O)O | > 10000 | inactive | inactive | – | –
7 | CCCCCCCCCCCCCCCCCC(=O)N(C)C[C@@H](O)COP(=O)(O)OC[C@H](N)C(=O)O | 10000 | inactive | inactive | – | –
8 | CCCCCCCCCCCC(=O)OC[C@@H](O)COP(=O)(O)O[C@H](C)[C@H](N)C(=O)O | 150 | – | – | 50 | –
9 | CCCCCCCCCCCCCCCCCC(=O)OC[C@H](O)COP(=O)(O)OC[C@H](N)C(=O)O | 1000 | – | – | 70 | –
10 | CCCCCCCCCCCCCCCCCC(=O)OC[C@@H](O)COP(=O)(O)O[C@H]1CN[C@@H](C(=O)O)C1 | > 10000 | inactive | inactive | – | –
11 | CCCCCCCCCCCCCCCCCC(=O)NC[C@@H](O)COP(=O)(O)OC[C@H](N)C(=O)O | 5000 | inactive | inactive | – | –
12 | CCCCCCCCCCCCCCCCCC(=O)OCCCOP(=O)(O)OC[C@H](N)C(=O)O | 500 | – | – | 40 | –
13 | CCCCCCCCCCCCCCCCCC(=O)O[C@H](C)COP(=O)(O)OC[C@H](N)C(=O)O | > 10000 | – | – | – | –
14 | CCCCCCCCCCCCCCCCCC(=O)OC[C@@H](O)COP(=O)(O)O[C@@H](C)[C@H](N)C(=O)O | 2000 | – | – | 200 | Activity [6]: inactive; Activity [7]: inactive
15 | CCCCCCCCCCCCCCCCCC(=O)OCCCOP(=O)(O)O[C@H](C)[C@H](N)C(=O)O | 100 | Active | Active | 7 | Activity [8]: inactive; Activity [9]: Active; Activity [7]: Active
16 | CCCCCCCCCCCCCCCCCC(=O)OCCCCOP(=O)(O)OC[C@H](N)C(=O)O | 5000 | inactive | inactive | – | –
17 | CCCCCCCCCCCCCCCCCC(=O)OC[C@@H](O)COP(=O)(O)OC[C@H](N)C(=O)O | 400 | – | – | 100 | Activity [10]: Active; Activity [11]: inactive; Activity [12]: inactive; Activity [13]: Active; Activity [14]: Active; Activity [8]: inactive; Activity [15]: inactive; Activity [16]: Active; Activity [17]: Active; Activity [18]: Active; Activity [19]: Active; Activity [4]: Non-toxic; Activity [20]: inactive
18 | CCCCCCCCCCCCCCCCCC(=O)OC[C@@H](O)COP(=O)(O)O[C@@H]1CN[C@@H](C(=O)O)C1 | > 10000 | inactive | inactive | – | –
19 | CCCCCCCCCCCCCCCC(=O)OCCCOP(=O)(O)O[C@H](C)[C@@H](N)C(=O)O | > 10000 | – | – | – | Activity [6]: inactive; Activity [7]: inactive
20 | CCCCCCCCCCCCCCCC(=O)OCCCOP(=O)(O)O[C@H](C)[C@H](N)C(=O)O | 60 | Active | Active | – | –
21 | CCCCCCCCCCCCCCCCCC(=O)OC[C@@H](O)COP(=O)(O)OC[C@H](N)C(=O)OC | > 10000 | inactive | inactive | – | –
22 | CCCCCCCCCCCCCCCCCC(=O)OC[C@@H](COP(=O)(O)OC[C@H](N)C(=O)O)OC | 5000 | – | – | – | –
23 | CCCCCCCCCCCCCCCC(=O)OC[C@@H](O)COP(=O)(O)O[C@H](C)[C@H](N)C(=O)O | 40 | – | – | 20 | Activity [9]: Active
